Data: ChEMBL document CHEMBL3045866, “A novel family of insect-selective peptide neurotoxins targeting insect large-conductance calcium-activated K+ channels isolated from the venom of the theraphosid spider Eucratoscelus constrictus” (Mol Pharmacol, 2011)
Active and inactive are the calls of the source. No cut-off for these calls is given here. Bridge positions count the residues as written; N and C are the ends. Peptide text beside a SMILES is read from it.

Tests used:
Mus musculus [1] = test: Neurotoxicity against Mus musculus C57BL/6 (mouse) assessed as effect on posture at 500 pmol, icv; format: toxicity, organism-based; settings: in vivo, icv_or_intrathecal
Method in brief: (§1)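 Female C57BL/6 mice (~20 g) lightly anesthetized with diethylether. 5 µl of sample in BSA solution injected into the left cerebral ventricle. Posture, behavior and neurotoxic signs observed; n = 2.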

[2] = Inhibition of transient A type potassium channel IK(A) in Periplaneta americana (American cockroach) DUM neurons assessed as effect on voltage-dependent activation at 330 nM measured at holding potential -90 mV depolarized to +40 mV with 100 ms increments after 10 min by whole cell patch clamp …
[3] = Inhibition of delayed rectifier potassium channel IK(DR) in Periplaneta americana (American cockroach) DUM neurons assessed as effect on voltage-dependent activation at 330 nM measured at holding potential -90 mV depolarized to +40 mV with 100 ms increments after 10 min by whole cell voltage clamp …
[4] = Inhibition of delayed rectifier potassium channel IK(DR) in Periplaneta americana (American cockroach) DUM neurons at 330 nM measured at holding potential -90 mV depolarized to +30 mV after 10 min by whole cell voltage clamp assay in presence of CdCl2 and ChTx relative to control
[5] = target: Voltage-dependent calcium channel alpha-1 subunit (Blattella germanica) (UniProt O18323); test: Inhibition of high voltage activated Cav channel in Periplaneta americana (American cockroach) DUM neurons assessed as effect on voltage-dependent activation at 330 nM measured at holding potential -90 mV depolarized to +70 mV with 10 mV increments after 10 min by whole cell patch clamp assay
Method in brief: (§2)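 Ba2+ currents through M-LVA and HVA Cav channels recorded by whole-cell clamp in cockroach DUM neurons at 20–23°C. Toxin applied for 10 min via a perfusion needle. Peak IBa measured relative to control. For activation, steps from Vh -90 mV to +70 mV in 10-mV increments at 0.1 Hz. P-P/4 leak subtraction; n = 3.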

[6] = target: Voltage-dependent calcium channel alpha-1 subunit (Blattella germanica) (UniProt O18323); test: Inhibition of voltage-gated calcium channel Cav-mediated late-sustained current in Periplaneta americana (American cockroach) DUM neurons assessed as measured at holding potential -80 mV depolarized to +40 mV after 10 min by whole cell patch clamp assay in presence of CdCl2
Method in brief: (§3)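 BK(Ca) current in DUM neurons with 5 mM 4-AP in the bath. Toxin perfused for 10 min or to equilibrium; then 1 mM CdCl2 plus 30 nM ChTx added, and the residual current subtracted. 100-ms steps from Vh -80 mV to +30 mV, or to +40 mV in 10-mV increments for I–V. Peak (fast-transient) and 100-ms (late) amplitudes measured. IC50 from logistic fit; n = 3–6.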

Gryllus bimaculatus [7] = test: Neurotoxicity against third-instar nymph stage of Gryllus bimaculatus (cricket) assessed as mortality at 1.1 nmol/g measured at 15 min; format: functional, organism-based
[8] = target: Voltage-dependent calcium channel alpha-1 subunit (Blattella germanica) (UniProt O18323); test: Inhibition of mid-low voltage activated Cav channel in Periplaneta americana (American cockroach) DUM neurons assessed as effect on voltage-dependent activation at 330 nM measured at holding potential -90 mV depolarized to +70 mV with 10 mV increments after 10 min by whole cell patch clamp assay; method in brief: as §2
Mus musculus [9] = test: Neurotoxicity against Mus musculus C57BL/6 (mouse) assessed as effect on behaviour at 500 pmol, icv; format: toxicity, organism-based; settings: in vivo, icv_or_intrathecal; method in brief: as §1
[10] = target: Voltage-dependent calcium channel alpha-1 subunit (Blattella germanica) (UniProt O18323); test: (§4) Inhibition of voltage-gated calcium channel Cav-mediated fast-transient current in Periplaneta americana (American cockroach) DUM neurons assessed as effect on voltage-dependent activation at 6 nM measured at holding potential -80 mV in 10 mV increments depolarized to +40 mV after 10 min by whole cell patch clamp assay in presence of CdCl2; method in brief: as §3
[11] = target: Voltage-gated sodium channel Nav1 alpha subunit (Periplaneta americana) (UniProt D0E0C1); test: Inhibition of Nav channel in Periplaneta americana (American cockroach) DUM neurons assessed as effect on voltage-dependent activation at 330 nM measured at holding potential -90 mV depolarised to +70 mV with 10 mV increments for 10 min by whole cell patch clamp assay
Method in brief: (§5)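 Whole-cell voltage clamp of TTX-sensitive Na+ current in DUM neurons isolated from adult cockroaches and kept no longer than 24 h at 30°C. Bath (mM): NaCl 80, CsCl 5, CaCl2 1.8, TEA-Cl 50, 4-AP 5, HEPES 10, NiCl2 0.1, CdCl2 1, pH 7.4. Vh -90 mV; test pulse to -10 mV, or steps to +70 mV in 10-mV increments at 0.1 Hz. P-P/4 leak subtraction; 20–23°C.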

Gryllus bimaculatus [12] = test: Neurotoxicity against third-instar nymph stage of Gryllus bimaculatus (cricket) assessed as paralysis at 1.1 nmol/g measured within 5 min; format: functional, organism-based
[13] = target: Voltage-dependent calcium channel alpha-1 subunit (Blattella germanica) (UniProt O18323); test: Inhibition of voltage-gated calcium channel Cav-mediated fast-transient current in Periplaneta americana (American cockroach) DUM neurons assessed as measured at holding potential -80 mV depolarized to +40 mV after 10 min by whole cell patch clamp assay in presence of CdCl2; method in brief: as §3
[14] = Reversible inhibition of Potassium channel Kv in Periplaneta americana (American cockroach) DUM neurons at 330 nM measured at holding potential -90 mV depolarized to +30 mV after 10 min by whole cell patch clamp assay relative to control
[15] = target: Voltage-dependent calcium channel alpha-1 subunit (Blattella germanica) (UniProt O18323); test: as §4, with “late-sustained” for “fast-transient”; method in brief: as §3
[16] = Inhibition of transient A type potassium channel IK(A) in Periplaneta americana (American cockroach) DUM neurons at 330 nM measured at holding potential -90 mV depolarized to +30 mV after 10 min by whole cell patch clamp assay in presence of CdCl2 and ChTx
[17] = target: Voltage-gated sodium channel Nav1 alpha subunit (Periplaneta americana) (UniProt D0E0C1); test: Inhibition of Nav channel in Periplaneta americana (American cockroach) DUM neurons assessed as remaining activity at 330 nM measured at holding potential -90 mV depolarized to -10 mV after 10 min by whole cell patch clamp assay relative to control; method in brief: as §5
[18] = target: Voltage-dependent calcium channel alpha-1 subunit (Blattella germanica) (UniProt O18323); test: as §4, with “25” for “6”; method in brief: as §3
[19] = target: Voltage-dependent calcium channel alpha-1 subunit (Blattella germanica) (UniProt O18323); test: as §4, with “late-sustained” for “fast-transient”, “25” for “6”
[20] = target: Voltage-dependent calcium channel alpha-1 subunit (Blattella germanica) (UniProt O18323); test: Inhibition of mid-low voltage activated Cav channel in Periplaneta americana (American cockroach) DUM neurons assessed as reduction in barium current at 330 nM measured at holding potential -90 mV depolarized to -20 mV after 10 min by whole cell patch clamp assay relative to control; method in brief: as §2
[21] = target: Voltage-dependent calcium channel alpha-1 subunit (Blattella germanica) (UniProt O18323); test: Inhibition of high voltage activated Cav channel in Periplaneta americana (American cockroach) DUM neurons assessed as reduction in barium current at 330 nM measured at holding potential -90 mV depolarized to +30 mV after 10 min by whole cell patch clamp assay relative to control; method in brief: as §2

Chain of Voltage-gated sodium channel Nav1 alpha subunit (Periplaneta americana) (D0E0C1 as listed by the source): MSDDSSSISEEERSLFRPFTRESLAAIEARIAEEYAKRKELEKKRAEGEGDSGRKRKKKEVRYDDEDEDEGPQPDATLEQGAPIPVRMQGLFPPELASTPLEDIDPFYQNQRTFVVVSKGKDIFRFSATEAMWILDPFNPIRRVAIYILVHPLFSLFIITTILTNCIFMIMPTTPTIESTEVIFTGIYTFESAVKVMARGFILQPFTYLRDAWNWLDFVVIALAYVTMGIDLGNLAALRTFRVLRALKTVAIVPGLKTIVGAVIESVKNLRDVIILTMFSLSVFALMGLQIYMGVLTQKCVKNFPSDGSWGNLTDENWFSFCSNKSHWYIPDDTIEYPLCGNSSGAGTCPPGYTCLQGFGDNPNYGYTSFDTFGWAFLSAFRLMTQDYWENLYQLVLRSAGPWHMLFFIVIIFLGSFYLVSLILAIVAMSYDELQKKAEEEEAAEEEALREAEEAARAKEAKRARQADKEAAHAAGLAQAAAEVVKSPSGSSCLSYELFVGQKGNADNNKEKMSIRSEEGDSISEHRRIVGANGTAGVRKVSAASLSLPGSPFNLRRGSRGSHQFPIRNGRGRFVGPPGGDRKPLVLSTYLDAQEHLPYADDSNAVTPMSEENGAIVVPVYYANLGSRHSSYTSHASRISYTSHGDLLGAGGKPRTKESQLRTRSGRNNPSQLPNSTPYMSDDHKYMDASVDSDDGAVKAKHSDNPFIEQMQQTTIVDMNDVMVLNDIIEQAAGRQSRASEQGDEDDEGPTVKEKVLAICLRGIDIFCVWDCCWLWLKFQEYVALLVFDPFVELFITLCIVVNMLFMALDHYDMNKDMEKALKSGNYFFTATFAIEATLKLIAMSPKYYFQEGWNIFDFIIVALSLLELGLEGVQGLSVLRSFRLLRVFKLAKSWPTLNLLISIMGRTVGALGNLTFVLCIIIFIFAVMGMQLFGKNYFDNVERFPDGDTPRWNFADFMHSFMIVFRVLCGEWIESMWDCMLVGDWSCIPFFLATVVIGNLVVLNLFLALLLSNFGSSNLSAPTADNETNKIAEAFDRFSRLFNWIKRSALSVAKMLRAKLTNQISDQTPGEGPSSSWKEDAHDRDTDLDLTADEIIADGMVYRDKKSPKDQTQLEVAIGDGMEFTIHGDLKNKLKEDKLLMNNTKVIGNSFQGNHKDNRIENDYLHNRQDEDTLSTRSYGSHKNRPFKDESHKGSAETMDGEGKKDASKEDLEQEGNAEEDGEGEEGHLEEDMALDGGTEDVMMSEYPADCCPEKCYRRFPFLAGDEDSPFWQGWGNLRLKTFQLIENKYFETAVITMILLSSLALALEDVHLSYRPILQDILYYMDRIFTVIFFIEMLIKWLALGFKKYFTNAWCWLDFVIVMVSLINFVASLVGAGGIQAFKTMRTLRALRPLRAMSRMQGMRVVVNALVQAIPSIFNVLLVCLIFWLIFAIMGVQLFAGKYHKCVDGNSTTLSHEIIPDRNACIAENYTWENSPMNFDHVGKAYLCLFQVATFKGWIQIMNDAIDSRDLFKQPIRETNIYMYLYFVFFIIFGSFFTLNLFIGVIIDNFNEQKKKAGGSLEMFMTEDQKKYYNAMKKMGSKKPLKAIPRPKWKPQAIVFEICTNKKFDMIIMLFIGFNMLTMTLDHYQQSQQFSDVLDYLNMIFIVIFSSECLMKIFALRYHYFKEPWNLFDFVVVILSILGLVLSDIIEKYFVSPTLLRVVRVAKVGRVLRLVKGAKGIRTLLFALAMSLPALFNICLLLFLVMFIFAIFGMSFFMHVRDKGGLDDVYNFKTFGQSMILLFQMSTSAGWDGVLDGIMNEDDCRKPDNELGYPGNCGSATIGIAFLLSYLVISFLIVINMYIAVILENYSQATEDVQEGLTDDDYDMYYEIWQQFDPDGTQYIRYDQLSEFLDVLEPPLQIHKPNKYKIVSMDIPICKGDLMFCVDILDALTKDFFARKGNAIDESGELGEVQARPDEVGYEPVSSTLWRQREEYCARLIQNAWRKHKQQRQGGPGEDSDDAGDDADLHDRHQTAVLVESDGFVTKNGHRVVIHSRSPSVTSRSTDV
Chain of Voltage-dependent calcium channel alpha-1 subunit (Blattella germanica) (O18323 as listed by the source): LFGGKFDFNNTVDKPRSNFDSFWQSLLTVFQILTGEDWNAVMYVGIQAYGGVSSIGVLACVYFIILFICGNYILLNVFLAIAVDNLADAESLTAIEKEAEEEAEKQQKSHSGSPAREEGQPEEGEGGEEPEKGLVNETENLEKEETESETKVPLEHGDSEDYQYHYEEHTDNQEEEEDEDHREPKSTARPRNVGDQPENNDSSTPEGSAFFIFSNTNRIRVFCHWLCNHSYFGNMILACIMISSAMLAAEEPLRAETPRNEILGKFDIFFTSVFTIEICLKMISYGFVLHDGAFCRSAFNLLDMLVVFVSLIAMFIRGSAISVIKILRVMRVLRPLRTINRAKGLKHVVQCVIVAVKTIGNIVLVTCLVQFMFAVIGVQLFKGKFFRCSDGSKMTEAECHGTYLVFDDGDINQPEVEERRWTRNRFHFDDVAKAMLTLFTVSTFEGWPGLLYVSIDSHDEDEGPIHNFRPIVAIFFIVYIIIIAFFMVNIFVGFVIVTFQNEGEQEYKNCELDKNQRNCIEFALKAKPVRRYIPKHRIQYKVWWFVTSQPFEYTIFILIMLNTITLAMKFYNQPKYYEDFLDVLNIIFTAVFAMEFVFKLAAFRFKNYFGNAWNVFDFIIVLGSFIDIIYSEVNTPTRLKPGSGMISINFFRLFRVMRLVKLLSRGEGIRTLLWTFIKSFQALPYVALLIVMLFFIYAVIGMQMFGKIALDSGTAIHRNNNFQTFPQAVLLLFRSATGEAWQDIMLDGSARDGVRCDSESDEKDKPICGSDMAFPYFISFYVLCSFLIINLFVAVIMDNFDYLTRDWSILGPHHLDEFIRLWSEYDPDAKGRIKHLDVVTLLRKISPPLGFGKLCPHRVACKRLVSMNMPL

inhibition [2]	inhibition [3]	inhibition [4]	inhibition [5]	inhibition [6]	inhibition [8]	inhibition [11]	inhibition [13]	inhibition [14]	inhibition [16]	Structure (SMILES)	Activity (Mus musculus [1])	Activity (Gryllus bimaculatus [7])	Activity (Mus musculus [9])	Activity (Gryllus bimaculatus [12])	further results
inactive	inactive	31%	inactive	Dose-dependent effect	inactive	inactive	Dose-dependent effect	Active	Active	CSCC[C@@H]1NC(=O)[C@H](CC(=O)O)NC(=O)[C@H](CCC(=O)O)NC(=O)[C@@H]2CSSC[C@H](NC(=O)[C@@H](N)Cc3ccc(O)cc3)C(=O)N[C@@H](CCC(N)=O)C(=O)N[C@@H](CCCCN)C(=O)N[C@@H](Cc3ccccc3)C(=O)N[C@@H](CC(C)C)C(=O)N[C@@H](Cc3c[nH]c4ccccc34)C(=O)N[C@@H]([C@@H](C)O)C(=O)N[C@H]3CSSC[C@H](NC(=O)[C@H](C(C)C)NC1=O)C(=O)N[C@@H](CCC(=O)O)C(=O)N[C@@H](CC(C)C)C(=O)N[C@@H](Cc1c[nH]c4ccccc14)C(=O)N[C@H](C(=O)N[C@@H](CCCCN)C(=O)N[C@@H](CC(C)C)C(=O)N[C@@H](CCC(=O)O)C(=O)N[C@@H](CCCCN)C(=O)O)CSSC[C@H](NC(=O)[C@H](CCCCN)NC(=O)[C@H](CCCNC(=N)N)NC(=O)[C@H](CCC(=O)O)NC(=O)[C@H]([C@@H](C)O)NC(=O)[C@H](CC(=O)O)NC3=O)C(=O)N2 (H-YCQKFLWTCDTERKCCEDMVCELWCKLEK-OH; disulfide 2-16, 9-21, 15-25)	Non-toxic	Active	Non-toxic	Active	inhibition [10]: inactive; inhibition [15]: inactive
inactive	inactive	inactive	inactive	Dose-dependent effect	inactive	inactive	Dose-dependent effect	Active	inactive	CSCC[C@@H]1NC(=O)[C@H](CC(=O)O)NC(=O)[C@H](CCC(=O)O)NC(=O)[C@@H]2CSSC[C@H](NC(=O)[C@@H](N)Cc3ccc(O)cc3)C(=O)N[C@@H](CCC(N)=O)C(=O)N[C@@H](CCCCN)C(=O)N[C@@H](Cc3ccccc3)C(=O)N[C@@H](CC(C)C)C(=O)N[C@@H](Cc3c[nH]c4ccccc34)C(=O)N[C@@H]([C@@H](C)O)C(=O)N[C@H]3CSSC[C@H](NC(=O)[C@H](C(C)C)NC1=O)C(=O)N[C@@H](CCC(=O)O)C(=O)N[C@@H](CC(C)C)C(=O)N[C@@H](Cc1c[nH]c4ccccc14)C(=O)N[C@H](C(=O)N[C@@H](CCCCN)C(=O)N[C@@H](Cc1ccc(O)cc1)C(=O)N[C@@H](CCCCN)C(=O)N[C@@H](CCC(=O)O)C(=O)O)CSSC[C@H](NC(=O)[C@H](CCCCN)NC(=O)[C@H](CCCNC(=N)N)NC(=O)[C@H](CCC(=O)O)NC(=O)[C@H]([C@@H](C)O)NC(=O)[C@H](CC(=O)O)NC3=O)C(=O)N2 (H-YCQKFLWTCDTERKCCEDMVCELWCKYKE-OH; disulfide 2-16, 9-21, 15-25)	Non-toxic	Active	Non-toxic	Active	Activity [17]: 92%; inhibition [18]: inactive; inhibition [19]: inactive; inhibition [20]: 10%; inhibition [21]: 7%
